Assay results reported in ChEMBL document CHEMBL3627702, “Navigating CYP1A Induction and Arylhydrocarbon Receptor Agonism in Drug Discovery. A Case History with S1P1 Agonists” (J Med Chem, 2015).

Assays:
[1] = AUC in Sprague-Dawley rat at 17 mg/kg, po QD measured on day 1; format: ADME, organism-based; details: in vivo
Summary of the method: (§1)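 Male CD rats (226−325 g), n = 3, given the compound once daily by oral gavage for 4 days. Vehicle was 1% (w/v) methylcellulose aq suspension at 3−6 mg/mL, dosed at 5 mL/kg (target 15−30 mg/kg). Tail vein blood was taken on days 1 and 4 up to 24 h postdose. Blood was diluted 1:1 with water, extracted by acetonitrile protein precipitation and analysed by LC−MS/MS against calibration standards in diluted blood.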

CYP1A1 [2] = assay: Induction of CYP1A1 mRNA expression in Sprague-Dawley rat hepatic microsomes at 17 mg/kg, po QD for 4 days relative to control; format: ADME, organism-based, Liver; details: read-out: FC
Summary of the method: (§2)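 Male CD rats (226–325 g, n = 3) were dosed by oral gavage once daily for 4 days as a 1% w/v aqueous methylcellulose suspension (3–6 mg/mL, 5 mL/kg). At the end of the study, a left lateral liver lobe section was placed in RNALater and homogenised in TRIzol. RNA was purified, DNase-treated and converted to cDNA, and Cyp1a1 was read on low-density TaqMan arrays.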

Rattus norvegicus [3] = assay: Dose normalized AUC in Sprague-Dawley rat at 17 mg/kg, po QD measured on day 4; format: ADME, organism-based; details: in vivo; summary of the method: as §1
[4] = Lipophilicity, log D of the compound at pH 7.4; format: physicochemical; details: buffer
[5] = AUC in Sprague-Dawley rat at 17 mg/kg, po QD measured on day 4; format: ADME, organism-based; details: in vivo; summary of the method: as §1
CYP1A2 [6] = assay: Induction of CYP1A2 mRNA expression in Sprague-Dawley rat hepatic microsomes at 17 mg/kg, po QD for 4 days relative to control; format: ADME, organism-based, Liver; details: read-out: FC
Rattus norvegicus [7] = assay: Dose normalized AUC in Sprague-Dawley rat at 17 mg/kg, po QD measured on day 1; format: ADME, organism-based; details: in vivo; summary of the method: as §1
[8] = Cmax in Sprague-Dawley rat at 17 mg/kg, po QD measured on day 4; format: ADME, organism-based; design: dose 17 mg/kg, route oral; details: in vivo; summary of the method: as §1
[9] = Cmax in Sprague-Dawley rat at 17 mg/kg, po QD measured on day 1; format: ADME, organism-based; design: dose 17 mg/kg, route oral; details: in vivo; summary of the method: as §1
CYP1A2 [10] = assay: Induction of CYP1A2 mRNA expression in Sprague-Dawley rat hepatic microsomes at 22 mg/kg, po QD for 4 days relative to control; format: ADME, organism-based, Liver; details: read-out: FC
[11] = AUC in Sprague-Dawley rat at 22 mg/kg, po QD measured on day 4; format: ADME, organism-based; details: in vivo; summary of the method: as §1
[12] = Dissociation constant, pKa of the compound; format: physicochemical
[13] = Cmax in Sprague-Dawley rat at 22 mg/kg, po QD measured on day 1; format: ADME, organism-based; design: dose 22 mg/kg, route oral; details: in vivo; summary of the method: as §1
CYP1A1 [14] = assay: Induction of CYP1A1 mRNA expression in Sprague-Dawley rat hepatic microsomes at 22 mg/kg, po QD for 4 days relative to control; format: ADME, organism-based, Liver; details: read-out: FC; summary of the method: as §2
Rattus norvegicus [15] = assay: Dose normalized AUC in Sprague-Dawley rat at 22 mg/kg, po QD measured on day 1; format: ADME, organism-based; details: in vivo; summary of the method: as §1
[16] = Cmax in Sprague-Dawley rat at 22 mg/kg, po QD measured on day 4; format: ADME, organism-based; design: dose 22 mg/kg, route oral; details: in vivo; summary of the method: as §1
[17] = AUC in Sprague-Dawley rat at 22 mg/kg, po QD measured on day 1; format: ADME, organism-based; details: in vivo; summary of the method: as §1
Rattus norvegicus [18] = assay: Dose normalized AUC in Sprague-Dawley rat at 22 mg/kg, po QD measured on day 4; format: ADME, organism-based; details: in vivo; summary of the method: as §1

Row | SMILES | AUC [1] [ng·h/mL] | fold induction at 96 h (CYP1A1 [2]) | AUC/dose (Rattus norvegicus [3]) [kg·min/L] | logD [4] | AUC [5] [ng·h/mL] | fold induction at 96 h (CYP1A2 [6]) | AUC/dose (Rattus norvegicus [7]) [kg·min/L] | Cmax [8] [ng/mL] | Cmax [9] [ng/mL] | fold induction at 96 h (CYP1A2 [10]) | AUC [11] [ng·h/mL] | pKa [12] | Cmax [13] [ng/mL] | fold induction at 96 h (CYP1A1 [14]) | AUC/dose (Rattus norvegicus [15]) [kg·min/L] | Cmax [16] [ng/mL] | AUC [17] [ng·h/mL] | AUC/dose (Rattus norvegicus [18]) [kg·min/L]
1 | Cc1c(-c2noc(-c3ccc(OC(C)C)c(C#N)c3)n2)cnc2c1CCN(C(CO)CO)C2 | 12900 | 0.9 | 59 | 2.15 | 16800 | 2 | 46 | 2170 | 1610 |  |  |  |  |  |  |  |  | 
2 | Cc1c(-c2noc(-c3cnc(OC(C)C)c(C#N)c3)n2)ccc2c1CCN(C(CO)CO)C2 |  |  |  | 2.84 |  |  |  |  |  | 3 | 28800 | 7.3 | 2100 | 7 | 66 | 2730 | 24300 | 79
